Converted amounts (≈) assume the structure as drawn.
What was measured:
Assay type in all cases: functional
Escherichia coli = assay: Antimicrobial activity against tetracycline resistant Escherichia coli SNO301-1 harboring pEC1C carrying ampC, ampR from Enterobacter cloacae after 16 to 20 hrs by broth microdilution method
In short: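 CLSI broth microdilution: serial 2-fold β-lactam dilutions in Mueller-Hinton broth, inoculum about 10^4 cells from starter cultures at OD600 0.5; MIC read as lowest concentration preventing growth after 16 to 20 h at 37°C; triplicate determinations.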

Pseudomonas aeruginosa [1] = assay: Antimicrobial activity against Pseudomonas aeruginosa PAO1 after 16 to 20 hrs by broth microdilution method
In short: (§1)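 CLSI broth microdilution: 2-fold serial antibiotic dilutions in Mueller-Hinton broth, inoculated with about 10^4 cells per 100 μl from starter cultures grown to OD600 0.5. MIC is the lowest concentration preventing growth after 16-20 h at 37°C. Triplicate.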

Pseudomonas aeruginosa [2] = assay: Antimicrobial activity against ampG deficient Pseudomonas aeruginosa PAO1 harboring pZY0901 conferring resistance to gentamycin after 16 to 20 hrs by broth microdilution method
In short: (§2)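 CLSI broth microdilution in Mueller-Hinton broth, serial 2-fold antibiotic dilutions. Inoculum about 10^4 cells per well, taken from starter cultures grown to OD600 0.5. MIC was the lowest antibiotic concentration preventing growth after 16 to 20 h at 37°C. Each MIC was determined in triplicate.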

Pseudomonas aeruginosa [3] = assay: Antimicrobial activity against ampGh1 deficient Pseudomonas aeruginosa PAO1 after 16 to 20 hrs by broth microdilution method; in short: as §2
Pseudomonas aeruginosa [4] = assay: Antimicrobial activity against ampG, ampGh1 deficient Pseudomonas aeruginosa PAO1 after 16 to 20 hrs by broth microdilution method; in short: as §2
Pseudomonas aeruginosa [5] = assay: Antimicrobial activity against ampG, ampGh1 deficient Pseudomonas aeruginosa PAK after 16 to 20 hrs by broth microdilution method; in short: as §2
Pseudomonas aeruginosa [6] = assay: Antimicrobial activity against ampD, ampDh2, ampDh3 and ampGh1 deficient Pseudomonas aeruginosa PAO1 after 16 to 20 hrs by broth microdilution method; in short: as §2
Pseudomonas aeruginosa [7] = assay: Antimicrobial activity against ampD, […], ampDh2 deficient Pseudomonas aeruginosa PAO1 after 16 to 20 hrs by broth microdilution method; in short: as §2
Pseudomonas aeruginosa [8] = assay: Antimicrobial activity against Pseudomonas aeruginosa PAK after 16 to 20 hrs by broth microdilution method in presence of 120 uM carbonyl cyanide m-chlorophenyl-hydrazone
In short: (§3)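 CLSI broth microdilution in Mueller-Hinton broth with CCCP added from a 10 mM DMSO stock to 120 μM final, alongside 2-fold serial antibiotic dilutions. Inoculum from starter cultures grown to OD600 0.5. MIC is the lowest concentration preventing growth after 16-20 h at 37°C. Triplicate.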

Pseudomonas aeruginosa [9] = assay: Antimicrobial activity against ampD, ampDh2, ampDh3 deficient Pseudomonas aeruginosa PAO1 after 16 to 20 hrs by broth microdilution method in presence of 120 uM carbonyl cyanide m-chlorophenyl-hydrazone
In short: (§4)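 CLSI broth microdilution in Mueller-Hinton broth with serial antibiotic dilutions. CCCP was added from a 10 mM DMSO stock to 120 μM final, then the bacterial culture was added as inoculum (about 10^4 cells from OD600 0.5 starter cultures). MIC was the lowest concentration preventing growth after 16 to 20 h at 37°C, run in triplicate.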

Pseudomonas aeruginosa [10] = assay: Antimicrobial activity against ampG deficient Pseudomonas aeruginosa PAO1 after 16 to 20 hrs by broth microdilution method in presence of 120 uM carbonyl cyanide m-chlorophenyl-hydrazone; in short: as §4
Pseudomonas aeruginosa [11] = assay: Antimicrobial activity against ampG deficient Pseudomonas aeruginosa PAO1 harboring pUCP24 conferring resistance to gentamycin after 16 to 20 hrs by broth microdilution method in presence of 120 uM carbonyl cyanide m-chlorophenyl-hydrazone; in short: as §4
Pseudomonas aeruginosa [12] = assay: Antimicrobial activity against ampG deficient Pseudomonas aeruginosa PAK after 16 to 20 hrs by broth microdilution method in presence of 120 uM carbonyl cyanide m-chlorophenyl-hydrazone; in short: as §4
Pseudomonas aeruginosa [13] = assay: Antimicrobial activity against ampG deficient Pseudomonas aeruginosa PAK harboring pZY0901 conferring resistance to gentamycin after 16 to 20 hrs by broth microdilution method in presence of 120 uM carbonyl cyanide m-chlorophenyl-hydrazone; in short: as §4
Pseudomonas aeruginosa [14] = assay: Antimicrobial activity against ampD, ampDh2, ampDh3 and ampG deficient Pseudomonas aeruginosa PAO1 harboring pUCP24 conferring resistance to gentamycin after 16 to 20 hrs by broth microdilution method in presence of 120 uM carbonyl cyanide m-chlorophenyl-hydrazone; in short: as §4
Pseudomonas aeruginosa [15] = assay: Antimicrobial activity against Pseudomonas aeruginosa isolate 2 obtained from cystic fibrosis patients after 16 to 20 hrs by broth microdilution method; in short: as §2
Pseudomonas aeruginosa [16] = assay: Antimicrobial activity against Pseudomonas aeruginosa isolate 3 obtained from cystic fibrosis patients after 16 to 20 hrs by broth microdilution method in presence of 120 uM carbonyl cyanide m-chlorophenyl-hydrazone; in short: as §4
Pseudomonas aeruginosa [17] = assay: Antimicrobial activity against Pseudomonas aeruginosa isolate 3 obtained from cystic fibrosis patients after 16 to 20 hrs by broth microdilution method; in short: as §2
Pseudomonas aeruginosa [18] = assay: Antimicrobial activity against Pseudomonas aeruginosa isolate 7 obtained from cystic fibrosis patients after 16 to 20 hrs by broth microdilution method in presence of 120 uM carbonyl cyanide m-chlorophenyl-hydrazone; in short: as §4
Pseudomonas aeruginosa [19] = assay: Antimicrobial activity against Pseudomonas aeruginosa isolate 7 obtained from cystic fibrosis patients after 16 to 20 hrs by broth microdilution method; in short: as §2
Pseudomonas aeruginosa [20] = assay: Antimicrobial activity against Pseudomonas aeruginosa isolate 9 obtained from cystic fibrosis patients after 16 to 20 hrs by broth microdilution method in presence of 120 uM carbonyl cyanide m-chlorophenyl-hydrazone; in short: as §4
Pseudomonas aeruginosa [21] = assay: Antimicrobial activity against Pseudomonas aeruginosa isolate 9 obtained from cystic fibrosis patients after 16 to 20 hrs by broth microdilution method; in short: as §2
Pseudomonas aeruginosa [22] = assay: Antimicrobial activity against Pseudomonas aeruginosa isolate 10 obtained from cystic fibrosis patients after 16 to 20 hrs by broth microdilution method; in short: as §1
Pseudomonas aeruginosa [23] = assay: Antimicrobial activity against Pseudomonas aeruginosa isolate 12 obtained from cystic fibrosis patients after 16 to 20 hrs by broth microdilution method; in short: as §1
Pseudomonas aeruginosa [24] = assay: Antimicrobial activity against Pseudomonas aeruginosa isolate 13 obtained from cystic fibrosis patients after 16 to 20 hrs by broth microdilution method in presence of 120 uM carbonyl cyanide m-chlorophenyl-hydrazone; in short: as §3
Pseudomonas aeruginosa [25] = assay: Antimicrobial activity against Pseudomonas aeruginosa isolate 14 obtained from cystic fibrosis patients after 16 to 20 hrs by broth microdilution method in presence of 120 uM carbonyl cyanide m-chlorophenyl-hydrazone; in short: as §3
Pseudomonas aeruginosa [26] = assay: Antimicrobial activity against Pseudomonas aeruginosa isolate 14 obtained from cystic fibrosis patients after 16 to 20 hrs by broth microdilution method; in short: as §1
Pseudomonas aeruginosa [27] = assay: Antimicrobial activity against Pseudomonas aeruginosa isolate 15 obtained from cystic fibrosis patients after 16 to 20 hrs by broth microdilution method in presence of 120 uM carbonyl cyanide m-chlorophenyl-hydrazone; in short: as §3
Pseudomonas aeruginosa [28] = assay: Antimicrobial activity against Pseudomonas aeruginosa isolate 16 obtained from cystic fibrosis patients after 16 to 20 hrs by broth microdilution method in presence of 120 uM carbonyl cyanide m-chlorophenyl-hydrazone; in short: as §3
Pseudomonas aeruginosa [29] = assay: Antimicrobial activity against Pseudomonas aeruginosa isolate 16 obtained from cystic fibrosis patients after 16 to 20 hrs by broth microdilution method; in short: as §1
Pseudomonas aeruginosa [30] = assay: Antimicrobial activity against Pseudomonas aeruginosa isolate 17 obtained from cystic fibrosis patients after 16 to 20 hrs by broth microdilution method in presence of 120 uM carbonyl cyanide m-chlorophenyl-hydrazone; in short: as §4
Pseudomonas aeruginosa [31] = assay: Antimicrobial activity against Pseudomonas aeruginosa isolate 18 obtained from cystic fibrosis patients after 16 to 20 hrs by broth microdilution method in presence of 120 uM carbonyl cyanide m-chlorophenyl-hydrazone; in short: as §4
Pseudomonas aeruginosa [32] = assay: Antimicrobial activity against Pseudomonas aeruginosa isolate 18 obtained from cystic fibrosis patients after 16 to 20 hrs by broth microdilution method; in short: as §2

CC1(C)S[C@@H]2[C@H](NC(=O)[C@H](N)c3ccccc3)C(=O)N2[C@H]1C(=O)O [AMPICILLIN]
MIC (Escherichia coli): 16 mg/L (≈ 45.8 µM)
MIC (Pseudomonas aeruginosa [1]): 256 mg/L (≈ 733 µM)
MIC (Pseudomonas aeruginosa [2]): 1020 mg/L (≈ 2930 µM)
MIC (Pseudomonas aeruginosa [3]): 256 mg/L (≈ 733 µM)
MIC (Pseudomonas aeruginosa [4]): 32 mg/L (≈ 91.6 µM)
MIC (Pseudomonas aeruginosa [5]): 32 mg/L (≈ 91.6 µM)
MIC (Pseudomonas aeruginosa [6]): 1020 mg/L (≈ 2930 µM)
MIC (Pseudomonas aeruginosa [7]): 1020 mg/L (≈ 2930 µM)
MIC (Pseudomonas aeruginosa [8]): 256 mg/L
MIC (Pseudomonas aeruginosa [9]): 64 mg/L
MIC (Pseudomonas aeruginosa [10]): 32 mg/L
MIC (Pseudomonas aeruginosa [11]): 32 mg/L
MIC (Pseudomonas aeruginosa [12]): 32 mg/L
MIC (Pseudomonas aeruginosa [13]): 32 mg/L
MIC (Pseudomonas aeruginosa [14]): 16 mg/L
MIC (Pseudomonas aeruginosa [15]): 256 mg/L (≈ 733 µM)
MIC (Pseudomonas aeruginosa [16]): 64 mg/L
MIC (Pseudomonas aeruginosa [17]): 64 mg/L (≈ 183 µM)
MIC (Pseudomonas aeruginosa [18]): 8 mg/L
MIC (Pseudomonas aeruginosa [19]): 256 mg/L (≈ 733 µM)
MIC (Pseudomonas aeruginosa [20]): 8 mg/L
MIC (Pseudomonas aeruginosa [21]): 512 mg/L (≈ 1470 µM)
MIC (Pseudomonas aeruginosa [22]): > 1020 mg/L
MIC (Pseudomonas aeruginosa [23]): > 1020 mg/L
MIC (Pseudomonas aeruginosa [24]): 8 mg/L
MIC (Pseudomonas aeruginosa [25]): 8 mg/L
MIC (Pseudomonas aeruginosa [26]): 512 mg/L (≈ 1470 µM)
MIC (Pseudomonas aeruginosa [27]): 8 mg/L
MIC (Pseudomonas aeruginosa [28]): 8 mg/L
MIC (Pseudomonas aeruginosa [29]): 16 mg/L (≈ 45.8 µM)
MIC (Pseudomonas aeruginosa [30]): 8 mg/L
MIC (Pseudomonas aeruginosa [31]): 256 mg/L
MIC (Pseudomonas aeruginosa [32]): 256 mg/L (≈ 733 µM)

— ChEMBL document CHEMBL1687785, “ampG gene of Pseudomonas aeruginosa and its role in β-lactamase expression” (2010)
